Screening results: PubChem BioAssay, Sanford-Burnham Center for Chemical Genomics
CSN deneddyl inh: inhibitors of CSN-mediated cullin deneddylation, primary screen, biochemical, fluorescence polarization, uHTS | Purified CSN, SCF-Nedd8-OG deneddylation | COP9 signalosome complex subunit 5 (Homo sapiens), Q92905 | AID 651999, 2013 | actives 0.38% (n = 360,000) | inhibition, % at 12.5 µM;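 active means pattern-corrected inhibition above about 35%, with an unprinted fluorescence ratio check between 0.5 and 1.5, limit read from the data, passing the limit was not always enough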;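 further: 0% = enzyme with substrate and 100% = substrate without enzyme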
Target sequence (Q92905 whole entry, looked up, one chain of several): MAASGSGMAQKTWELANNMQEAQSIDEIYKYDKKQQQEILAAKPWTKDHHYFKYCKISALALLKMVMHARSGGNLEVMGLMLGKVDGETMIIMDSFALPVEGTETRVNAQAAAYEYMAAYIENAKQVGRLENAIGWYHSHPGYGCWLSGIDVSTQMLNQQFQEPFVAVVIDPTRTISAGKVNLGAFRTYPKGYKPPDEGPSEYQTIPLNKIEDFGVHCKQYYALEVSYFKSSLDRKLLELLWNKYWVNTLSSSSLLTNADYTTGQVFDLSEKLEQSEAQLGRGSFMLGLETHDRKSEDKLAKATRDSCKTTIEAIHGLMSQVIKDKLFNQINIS
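Test system: purified human Csn5 enzyme expressed in HEK293T cells. Amount: 0.24 nM enzyme. Reagent: SCFSkp2-Nedd8OG substrate at 10 nM final. Schedule: 90 min incubation of compound, enzyme and substrate at room temperature. Detection: fluorescence polarization. Read-out: % inhibition of substrate cleavage by Csn5.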
STEP block: STEP phosphatase inhibitors, primary screen, biochemical, fluorescence intensity, uHTS | inhibition, % at 20 µM | Tyrosine-protein phosphatase non-receptor type 5 (Homo sapiens), P54829 | AID 588621, 2011 | recombinant STEP, OMFP fluorogenic substrate | actives 0.25% (n = 360,000);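 active means inhibition at 20 µM, scaled per plate between control wells, above about 37%, limit read from the data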;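 further: 0% = DMSO with enzyme and substrate and 100% = substrate only without enzyme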
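Measure: Control-normalized % inhibition with plate pattern correction | Test system: STEP phosphatase, cell-free reaction | Medium: pH 6.0 Bis-Tris with DTT and Tween 20 | Technique: Fluorescence, 480/540 nm | Times: Reaction 20 min, ambient temperature | Doses: Single compound dose of 20 µM, 1% DMSO final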
Scp1 inh: Scp-1 phosphatase inhibitors, primary screen, biochemical, colorimetric, uHTS; Carboxy-terminal domain RNA polymerase II polypeptide A small phosphatase 1 (Homo …; AID 493091, 2011; Recombinant Scp1, phosphopeptide, malachite green phosphate absorbance; actives 0.88% (n = 340,000); inhibition, % at 20 µM;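 active means inhibition above about 50% at 20 µM, limit read from the data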;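 further: plate controls were DMSO wells with enzyme for no effect and wells lacking enzyme for full effect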
Target sequence (Q9GZU7 76-261 limits assumed): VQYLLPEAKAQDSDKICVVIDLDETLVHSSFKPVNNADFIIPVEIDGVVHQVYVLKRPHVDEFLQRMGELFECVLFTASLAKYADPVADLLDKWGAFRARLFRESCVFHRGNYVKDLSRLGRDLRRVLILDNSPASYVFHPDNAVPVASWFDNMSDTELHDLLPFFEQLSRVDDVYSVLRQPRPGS
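Material – SCP-1 phosphatase catalytic domain, residues 76-261 · Buffer or medium – Acidic Tris acetate buffer with magnesium and detergent · Also added – Phospho 17-mer peptide substrate · Compound – single 20 µM dose, 1% DMSO · Times – 45 min room-temperature reaction, 5 min colour, 30 min stabiliser · Technique – Phosphate-binding colour reagent, absorbance read at 630 nm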
LMPTP block: LMPTP phosphatase inhibitors, primary screen, biochemical, fluorescence intensity, uHTS; recombinant LMPTP-A, OMFP fluorogenic substrate; inhibition, % at 20 µM; actives 0.22% (n = 360,000);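 active means compounds that cut the enzyme signal by at least half of the control window in the single-dose screen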;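 further: plate controls were DMSO wells with enzyme plus substrate for no effect and substrate without enzyme for full effect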
Target sequence (P24666 whole entry, looked up): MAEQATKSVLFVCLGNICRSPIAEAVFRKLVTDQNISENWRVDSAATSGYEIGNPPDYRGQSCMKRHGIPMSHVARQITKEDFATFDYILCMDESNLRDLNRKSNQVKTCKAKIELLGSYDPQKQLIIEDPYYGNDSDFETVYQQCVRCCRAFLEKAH
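Test system – LMPTP-A enzyme · Amount – LMPTP-A at 0.625 nM final in the reaction · Buffer or medium – Bis-Tris pH 6.0, DTT, detergent · Reagent – OMFP 400 µM · Doses – single 20 µM dose · Schedule – reaction 50 min, room temperature, dark · Detection – fluorescence intensity of OMFP turnover product · Evaluation – percent inhibition versus substrate-only and uninhibited controls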
DNMT1 block: human DNMT1 methyltransferase inhibitors, primary screen, biochemical, molecular beacon, fluorescence, HinP1I cleavage, uHTS | DNA (cytosine-5)-methyltransferase 1 (Homo sapiens), P26358 | inhibition (reported as % activation of signal), % at 10 µM | actives 0.83% (n = 360,000)
SUMO1 PPI mod: modulators of SUMO1 protein-protein interactions, primary screen, biochemical, uHTS | Small ubiquitin-related modifier 1 (Homo sapiens), P63165 | SUMO1 binding to a labelled peptide, TR-FRET, 1 h | inhibition, % at 20 µM | actives 0.33% (n = 360,000) | AID 602429, 2012; in the data active means inhibition above about 37%
CSN5 deneddyl: Csn5 deneddylation inhibitors, confirmation, biochemical, fluorescence polarization, single concentration, SCF-Nedd8OG substrate; shares compounds with CSN deneddyl inh; Csn5 deneddylation of SCF-Nedd8OG, 90 min; inhibition, % at 16.6 µM; actives 62% (n = 540); AID 720654, 2013;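 further: 0% = DMSO with enzyme and 100% = no enzyme wells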
MMP-2 counter: MMP-2 protease inhibition counter-screen, confirmation, counter-screen for CSN deneddylation inhibitor project, biochemical, fluorescence, single concentration | inhibition, % at 16.6 µM | recombinant MMP-2, FRET substrate fluorescence, 60 min | shares compounds with CSN deneddyl inh | actives 33% (n = 540) | AID 720655, 2013;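 active means corrected plate-normalized z-score of 5 or more, or -5 or less, or inhibition of 15% or more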;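 further: plate controls were DMSO wells with enzyme for no effect and buffer wells lacking MMP-2 for full effect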
Thrombin cntr: counter-screen for CSN deneddylation inhibitors: bovine thrombin inhibition; actives 49% (n = 540); bovine thrombin cleavage of Ub4-pepOG, fluorescence polarization; inhibition, % at 16.6 µM; shares compounds with CSN deneddyl inh; AID 720656;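 active means inhibition at or above a set limit, with a fluorescence interference ratio between 0.5 and a set maximum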
The depositor's hits bear a star. Hits are enriched below; roughly 2% of the tested compounds scored in any of these assays. Unless noted, no stated cut-off is given here; in the data, active means inhibition above about 50%; inactive means the rest.

`CCN(C(=O)c1cc2c(=O)[nH]c3ccc(C)cc3c2s1)c1ccc(OC)cc1` gave CSN deneddyl inh 1.1, STEP block 0.1, Scp1 inh -12.3, LMPTP block 1.9, DNMT1 block 4.5 and SUMO1 PPI mod 2.0.
`O=C(c1cccc(N2C(=O)C3C4C=CC(C4)C3C2=O)c1)N1CCN(c2ccccc2)CC1` (stereo not drawn) gave CSN deneddyl inh -1.7, STEP block 0.6, Scp1 inh -0.4, LMPTP block -2.2, DNMT1 block -5.6 and SUMO1 PPI mod -6.2.
Screening COc1cc(/C=C2/SC(=S)N(CC3CCCO3)C2=O)ccc1O (stereo not drawn) returned CSN deneddyl inh 57.5*, STEP block -3.3, Scp1 inh -13.0, LMPTP block 3.0, DNMT1 block -12.9, SUMO1 PPI mod -57.8, CSN5 deneddyl 65.3*, MMP-2 counter -4.0 and Thrombin cntr 74.5*.
`Cc1ccc(-c2nn3c(C)nnc3s2)cc1NC(=O)c1ccc(-c2ccc(Cl)cc2Cl)o1` gave CSN deneddyl inh 123.9*, STEP block 93.4*, Scp1 inh 43.1, LMPTP block 43.6, DNMT1 block 65.9*, SUMO1 PPI mod 12.3, CSN5 deneddyl 111.7*, MMP-2 counter 1.0 and Thrombin cntr 4.2.
Screening CCCn1nc(NS(=O)(=O)c2cccc3nonc23)c2cc3ccccc3nc21 returned CSN deneddyl inh -5.9, STEP block -1.8, Scp1 inh 10.7, LMPTP block -2.4, DNMT1 block -2.0 and SUMO1 PPI mod -16.8.
Screening COc1cc(/C=C2\SC(=S)N(NC(=O)c3ccc(O)cc3)C2=O)ccc1O returned CSN deneddyl inh 50.1*, STEP block -1.7, Scp1 inh -18.2, LMPTP block 4.8, DNMT1 block -5.4, SUMO1 PPI mod 7.9, CSN5 deneddyl 52.8*, MMP-2 counter 2.5 and Thrombin cntr 65.1*.
`N#Cc1c(N2CCCC(O)C2)nc(N)c2c(N)nc3c(c12)CC(=O)N3C12CC3CC(CC(C3)C1)C2` (stereo not drawn) gave CSN deneddyl inh 52.3*, STEP block 19.0, Scp1 inh 5.3, LMPTP block 48.8*, DNMT1 block 83.7*, SUMO1 PPI mod 56.5*, CSN5 deneddyl 93.5*, MMP-2 counter 4.0 and Thrombin cntr -43.1.
Cc1ccc(/C=C/c2ccc(N(C)C)cc2)[n+](C)c1 was read as CSN deneddyl inh 46.8*, STEP block 0.5, Scp1 inh 14.4, LMPTP block 6.0, DNMT1 block -1.3, SUMO1 PPI mod -104.2, CSN5 deneddyl 40.0*, MMP-2 counter -92.5* and Thrombin cntr 67.7*.
For N#C/C(=C\c1ccc(N2CCOCC2)o1)C(=O)NCCc1ccccc1 the results were CSN deneddyl inh 98.4*, STEP block 0.5, Scp1 inh 5.2, LMPTP block 10.2, DNMT1 block 11.0, SUMO1 PPI mod -22.0, CSN5 deneddyl active, MMP-2 counter -18.9 and Thrombin cntr -5.0.
For CCOC(=O)N1CCN(CC(O)COc2c(C)cc(C)cc2C)CC1 (stereo not drawn) the results were CSN deneddyl inh -2.2, STEP block -2.8, Scp1 inh 8.4, LMPTP block -1.6, DNMT1 block 1.1 and SUMO1 PPI mod -1.1.
For CCN1/C(=C/c2ccc3cccc(C)c3[n+]2CC)Sc2ccccc21 the results were CSN deneddyl inh 54.1*, STEP block 3.0, Scp1 inh 41.0, LMPTP block 34.4, DNMT1 block 8.2, SUMO1 PPI mod -95.5, CSN5 deneddyl 22.8, MMP-2 counter -13.0 and Thrombin cntr 20.2.
`CCOC(=O)/C(C#N)=C/C=C1\C=Cc2ccccc2N1CC` gave CSN deneddyl inh 44.2*, STEP block 17.2, Scp1 inh -9.4, LMPTP block 26.3, DNMT1 block -16.8, SUMO1 PPI mod -93.0, CSN5 deneddyl 99.5*, MMP-2 counter -1.2 and Thrombin cntr 54.7*.
CCOCCCNc1nc2c(C)cccn2c(=O)c1/C=C1\SC(=S)N(CC(C)C)C1=O was read as CSN deneddyl inh 46.5*, STEP block -14.5, Scp1 inh 2.8, LMPTP block -0.8, DNMT1 block 10.2, SUMO1 PPI mod -6.3, CSN5 deneddyl 76.3*, MMP-2 counter -5.4 and Thrombin cntr 19.6*.
Screening COc1cc(/C=C2\SC(=S)N(NC(=O)c3cccnc3)C2=O)ccc1O returned CSN deneddyl inh 38.8*, STEP block -3.7, Scp1 inh -9.4, LMPTP block 1.2, DNMT1 block -1.6, SUMO1 PPI mod -8.0, CSN5 deneddyl 65.1*, MMP-2 counter 9.2 and Thrombin cntr 35.1*.
For CCOC(=O)c1sc(=S)n(-c2ccc(OC)cc2)c1C the results were CSN deneddyl inh -6.9, STEP block -0.1, Scp1 inh -6.6, LMPTP block -0.2, DNMT1 block -5.2 and SUMO1 PPI mod -25.5.
`CC1(C)NC(=O)N(CC(=O)OCC(=O)c2ccc(Br)s2)C1=O` gave CSN deneddyl inh 2.8, STEP block 4.6, Scp1 inh -1.0, LMPTP block 0.1, DNMT1 block 2.0 and SUMO1 PPI mod -5.5.
For CC[n+]1c(/C=C/N(C)c2ccccc2)oc2ccc(F)cc21 the results were CSN deneddyl inh 37.4*, STEP block -2.7, Scp1 inh 0.2, LMPTP block 0.3, DNMT1 block -5.0, SUMO1 PPI mod -4.5, CSN5 deneddyl 121.8*, MMP-2 counter -3.9 and Thrombin cntr 46.9*.
`CCN(CC(=O)Nc1ccccc1C(F)(F)F)C(=O)Cc1ccc2c(c1)CCC2` gave CSN deneddyl inh 4.6, STEP block 1.1, Scp1 inh -5.2, LMPTP block 0.4, DNMT1 block -3.5 and SUMO1 PPI mod 2.4.
